In ChEMBL document CHEMBL2176911 (J Med Chem, 2012):
Calls of active or inactive are those of the source. No cut-off for these calls is given here.

Columns and labels:
[1] = target: Dual specificity protein kinase CLK2 (Mus musculus, UniProt O35491); test: Inhibition of mouse recombinant GST-tagged CLK2 expressed in Escherichia coli using GRSRSRSRSRSR as substrate and [gamma33P]ATP after 30 mins by scintillation counting
In short: (§1)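 Panel of purified kinases (recombinant from several species plus native enzymes), each assayed radiometrically over a range of inhibitor concentrations; IC50 in μM calculated from the dose-response curves.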

[2] = target: Casein kinase II (Homo sapiens, UniProt P19784+P67870+P68400); test: Inhibition of human recombinant CK2 using RRREDEESDDEE as substrate and [gamma33P]ATP after 30 mins by scintillation counting; format: protein-complex assay
In short: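 Purified recombinant kinase from a 26-enzyme panel, with inhibitor tested at various concentrations. IC50 in μM calculated from dose–response curves.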

[3] = target: CDK9/cyclin T1 (Homo sapiens, UniProt P50750); test: Inhibition of human recombinant CDK9/cyclin T expressed in insect cell using YSPTSPSYSPTSPSYSPTSPSKKKK as substrate and [gamma33P]ATP after 30 mins by scintillation counting; in short: as §1
[4] = Inhibition of starfish CDK1/cyclin B using histone H1 as substrate and [gamma33P]ATP after 30 mins by scintillation counting; parameters: species or system Asteroidea; in short: as §1
[5] = test system: HT-22; test: Neuroprotective activity against glutamate-induced toxicity in mouse HT22 cells at 10 to 20 uM up to 48 hrs by MTS assay; format: functional, cell-based
[6] = target: Dual specificity tyrosine-phosphorylation-regulated kinase 1A (Mus musculus) (UniProt Q61214); test: Inhibition of DYRK1A in mouse HT22 cells at 10 uM after 4 hrs; format: cell-based; conditions: HT-22
[7] = test system: HT-22; test: Downregulation of DYRK1A expression in mouse HT22 cells after 4 hrs by Western blot analysis; format: functional, cell-based
[8] = organism: Mus musculus; test: Binding affinity to GSK3beta1 in mouse brain homogenate by Western blot analysis; format: tissue-based
In short: (§2)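 Bead pull-down from HT22 cell or mouse brain extracts, with ethanolamine beads lacking ligand as control. Specificity was tested by adding excess free inhibitor to the extracts before binding.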

[9] = target: Dual specificity tyrosine-phosphorylation-regulated kinase 1A (Mus musculus) (UniProt Q61214); test: Binding affinity to DYRK1A in mouse brain homogenate by Western blot analysis; format: tissue-based; in short: as §2
[10] = target: 1-phosphatidylinositol 3-phosphate 5-kinase (Mus musculus) (UniProt Q9Z1T6); test: Binding affinity to phosphatidylinositol-3-phosphate 5-kinase type 3 in mouse HT22 cell lysate by Western blot analysis; format: cell-free; conditions: HT-22; in short: as §2
[11] = target: Casein kinase II subunit alpha (Mus musculus) (UniProt Q60737); test: Binding affinity to CK2 alpha subunit in mouse HT22 cell lysate by Western blot analysis; format: cell-free; conditions: HT-22; in short: as §2
[12] = test system: HT-22; test: Binding affinity to GSK3beta1 in mouse HT22 cell lysate by Western blot analysis; format: cell-free; in short: as §2
[13] = target: Dual specificity tyrosine-phosphorylation-regulated kinase 1A (Mus musculus) (UniProt Q61214); test: Binding affinity to DYRK1A in mouse HT22 cell lysate by Western blot analysis; format: cell-free; conditions: HT-22; in short: as §2
[14] = target: T1, Glycogen synthase kinase-3 alpha (Homo sapiens, UniProt P49840); test: Binding affinity to GSK3A
[15] = target: Serine/threonine-protein kinase TAO1 (Homo sapiens, UniProt Q7L7X3); test: Binding affinity to TAOK1
[16] = target: Interleukin-1 receptor-associated kinase 1 (Homo sapiens, UniProt P51617); test: Binding affinity to IRAK1
[17] = target: Homeodomain-interacting protein kinase 1 (Homo sapiens, UniProt Q86Z02); test: Binding affinity to HIPK1
[18] = Inhibition of CK2 at 1 uM after 30 mins
[19] = target: Homeodomain-interacting protein kinase 2 (Homo sapiens) (UniProt Q9H2X6); test: Inhibition of human recombinant GST-tagged HIPK2 expressed in Escherichia coli at 1 uM after 30 mins
[20] = target: Dual specificity tyrosine-phosphorylation-regulated kinase 3 (Homo sapiens) (UniProt O43781); test: Inhibition of human recombinant GST-tagged DYRK3 expressed in Escherichia coli using KKISGRLSPIMTEQ as substrate at 1 uM after 30 mins
[21] = target: T2, Dual specificity tyrosine-phosphorylation-regulated kinase 2 (Homo sapiens) (UniProt Q92630); test: Inhibition of human recombinant GST-tagged DYRK2 expressed in Escherichia coli using KKISGRLSPIMTEQ as substrate at 10 uM after 30 mins
T2 sequence (whole entry): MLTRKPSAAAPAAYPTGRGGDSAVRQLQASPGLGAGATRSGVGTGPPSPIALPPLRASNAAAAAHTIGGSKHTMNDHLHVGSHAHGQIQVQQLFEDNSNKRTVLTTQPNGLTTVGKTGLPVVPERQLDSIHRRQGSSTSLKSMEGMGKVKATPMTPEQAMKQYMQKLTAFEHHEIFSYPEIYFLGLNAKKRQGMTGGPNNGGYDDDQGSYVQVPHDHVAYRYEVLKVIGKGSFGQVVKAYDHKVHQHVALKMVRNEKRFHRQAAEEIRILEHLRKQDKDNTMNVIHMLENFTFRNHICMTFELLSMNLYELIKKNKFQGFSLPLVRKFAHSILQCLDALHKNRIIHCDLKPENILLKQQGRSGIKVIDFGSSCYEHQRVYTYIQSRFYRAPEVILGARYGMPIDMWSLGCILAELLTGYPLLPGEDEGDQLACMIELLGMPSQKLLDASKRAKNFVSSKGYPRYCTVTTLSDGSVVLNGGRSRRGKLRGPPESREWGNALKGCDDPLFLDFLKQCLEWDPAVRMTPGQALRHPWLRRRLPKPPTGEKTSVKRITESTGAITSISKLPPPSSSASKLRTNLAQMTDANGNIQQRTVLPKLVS

[22] = target: Dual specificity tyrosine-phosphorylation-regulated kinase 1A (Homo sapiens) (UniProt Q13627); test: Inhibition of human recombinant GST-tagged DYRK1A expressed in Escherichia coli using KKISGRLSPIMTEQ as substrate at 10 uM after 30 mins
[23] = Inhibition of Leishmania major recombinant CK1 expressed in Escherichia coli using RRKHAAIGpSAYSITA as substrate and [gamma33P]ATP after 30 mins by scintillation counting; in short: as §1
[24] = target: Glycogen synthase kinase-3 (Sus scrofa, UniProt B2LUN4+I6LNT8); test: Inhibition of pig GSK3alpha/beta isolated from brain using YRRAAVPPSPSLSRHSSPHQ-phosphoS-EDEEE as substrate and [gamma33P]ATP after 30 mins by scintillation counting; in short: as §1
[25] = target: T1, Glycogen synthase kinase-3 alpha; test: Inhibition of human recombinant GSK3alpha expressed in insect cells using YRRAAVPPSPSLSRHSSPHQ-phosphoS-EDEEE as substrate and [gamma33P]ATP after 30 mins by scintillation counting

T1 sequence (P49840 whole entry): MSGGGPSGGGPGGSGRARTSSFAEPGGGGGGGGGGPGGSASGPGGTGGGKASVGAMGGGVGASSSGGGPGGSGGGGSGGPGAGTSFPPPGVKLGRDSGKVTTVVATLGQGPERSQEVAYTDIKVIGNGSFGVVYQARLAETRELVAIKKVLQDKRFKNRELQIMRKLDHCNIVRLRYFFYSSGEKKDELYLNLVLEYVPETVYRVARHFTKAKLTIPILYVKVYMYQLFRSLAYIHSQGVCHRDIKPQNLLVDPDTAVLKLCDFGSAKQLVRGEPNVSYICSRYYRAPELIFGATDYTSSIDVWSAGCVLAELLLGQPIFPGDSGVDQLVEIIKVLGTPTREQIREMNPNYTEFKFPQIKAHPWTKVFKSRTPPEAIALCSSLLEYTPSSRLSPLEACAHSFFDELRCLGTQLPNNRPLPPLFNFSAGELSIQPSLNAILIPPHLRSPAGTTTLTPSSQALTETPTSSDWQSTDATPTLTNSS
Interleukin-1 receptor-associated kinase 1, sequence (P51617 whole entry): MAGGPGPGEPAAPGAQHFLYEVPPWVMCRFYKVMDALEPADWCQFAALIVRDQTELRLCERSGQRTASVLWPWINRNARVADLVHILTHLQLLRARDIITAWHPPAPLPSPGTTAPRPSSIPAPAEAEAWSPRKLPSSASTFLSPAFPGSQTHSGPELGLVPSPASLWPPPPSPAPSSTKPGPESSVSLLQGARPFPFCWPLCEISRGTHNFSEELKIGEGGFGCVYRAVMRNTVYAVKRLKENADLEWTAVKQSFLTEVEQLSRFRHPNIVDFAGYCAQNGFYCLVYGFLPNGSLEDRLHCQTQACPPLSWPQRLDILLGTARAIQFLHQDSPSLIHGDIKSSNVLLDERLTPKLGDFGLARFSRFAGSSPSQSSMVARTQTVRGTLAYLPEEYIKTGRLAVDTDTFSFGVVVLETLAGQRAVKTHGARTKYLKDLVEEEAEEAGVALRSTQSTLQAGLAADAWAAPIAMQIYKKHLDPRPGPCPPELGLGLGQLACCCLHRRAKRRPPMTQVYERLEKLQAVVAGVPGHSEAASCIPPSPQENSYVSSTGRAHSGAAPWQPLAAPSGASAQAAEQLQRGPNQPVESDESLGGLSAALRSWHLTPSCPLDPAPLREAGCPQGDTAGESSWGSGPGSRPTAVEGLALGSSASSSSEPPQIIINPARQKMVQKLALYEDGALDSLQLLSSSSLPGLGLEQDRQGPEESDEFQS
Homeodomain-interacting protein kinase 1, sequence (Q86Z02 whole entry): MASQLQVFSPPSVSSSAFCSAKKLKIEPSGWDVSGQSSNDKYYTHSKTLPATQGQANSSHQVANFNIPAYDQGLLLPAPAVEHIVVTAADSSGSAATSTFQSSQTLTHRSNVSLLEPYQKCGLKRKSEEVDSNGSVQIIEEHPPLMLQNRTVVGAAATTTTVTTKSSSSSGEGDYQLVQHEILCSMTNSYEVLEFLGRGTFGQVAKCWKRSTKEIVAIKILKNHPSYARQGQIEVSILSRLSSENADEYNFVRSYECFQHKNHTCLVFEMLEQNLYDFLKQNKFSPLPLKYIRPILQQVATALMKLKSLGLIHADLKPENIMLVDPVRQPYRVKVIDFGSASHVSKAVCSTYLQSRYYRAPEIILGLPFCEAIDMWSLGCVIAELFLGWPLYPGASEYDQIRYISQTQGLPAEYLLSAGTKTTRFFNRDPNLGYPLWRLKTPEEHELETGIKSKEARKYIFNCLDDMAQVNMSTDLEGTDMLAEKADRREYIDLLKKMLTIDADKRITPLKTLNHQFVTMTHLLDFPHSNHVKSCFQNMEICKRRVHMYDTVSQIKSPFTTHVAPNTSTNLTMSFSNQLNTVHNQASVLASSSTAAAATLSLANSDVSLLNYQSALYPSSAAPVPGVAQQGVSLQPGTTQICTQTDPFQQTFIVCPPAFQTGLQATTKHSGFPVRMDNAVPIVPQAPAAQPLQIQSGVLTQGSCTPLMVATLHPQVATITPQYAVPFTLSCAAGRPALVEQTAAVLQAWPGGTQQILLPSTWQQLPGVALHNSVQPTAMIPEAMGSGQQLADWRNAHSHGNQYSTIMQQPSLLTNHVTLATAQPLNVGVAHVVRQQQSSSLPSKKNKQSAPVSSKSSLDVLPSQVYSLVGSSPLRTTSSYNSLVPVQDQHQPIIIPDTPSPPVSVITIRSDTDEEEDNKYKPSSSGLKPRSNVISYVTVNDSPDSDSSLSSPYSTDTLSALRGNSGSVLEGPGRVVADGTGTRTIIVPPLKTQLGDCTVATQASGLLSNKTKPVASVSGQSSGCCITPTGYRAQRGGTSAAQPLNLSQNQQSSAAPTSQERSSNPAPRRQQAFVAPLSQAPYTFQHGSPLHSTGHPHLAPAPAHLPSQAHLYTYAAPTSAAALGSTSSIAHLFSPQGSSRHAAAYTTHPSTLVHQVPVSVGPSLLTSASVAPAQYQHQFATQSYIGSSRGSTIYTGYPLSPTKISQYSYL
Casein kinase II subunit alpha (Mus musculus), sequence (Q60737 whole entry): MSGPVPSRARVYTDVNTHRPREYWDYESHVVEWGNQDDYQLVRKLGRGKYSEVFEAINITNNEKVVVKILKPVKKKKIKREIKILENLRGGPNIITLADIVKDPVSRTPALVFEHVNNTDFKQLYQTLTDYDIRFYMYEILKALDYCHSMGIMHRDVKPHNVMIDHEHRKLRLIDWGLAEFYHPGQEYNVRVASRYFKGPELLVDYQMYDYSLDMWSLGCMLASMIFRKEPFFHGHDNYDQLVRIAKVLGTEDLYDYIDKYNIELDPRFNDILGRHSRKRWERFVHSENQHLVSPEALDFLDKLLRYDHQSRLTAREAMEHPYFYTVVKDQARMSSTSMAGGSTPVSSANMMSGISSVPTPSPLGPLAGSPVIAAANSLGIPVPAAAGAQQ
Serine/threonine-protein kinase TAO1, sequence (Q7L7X3 whole entry): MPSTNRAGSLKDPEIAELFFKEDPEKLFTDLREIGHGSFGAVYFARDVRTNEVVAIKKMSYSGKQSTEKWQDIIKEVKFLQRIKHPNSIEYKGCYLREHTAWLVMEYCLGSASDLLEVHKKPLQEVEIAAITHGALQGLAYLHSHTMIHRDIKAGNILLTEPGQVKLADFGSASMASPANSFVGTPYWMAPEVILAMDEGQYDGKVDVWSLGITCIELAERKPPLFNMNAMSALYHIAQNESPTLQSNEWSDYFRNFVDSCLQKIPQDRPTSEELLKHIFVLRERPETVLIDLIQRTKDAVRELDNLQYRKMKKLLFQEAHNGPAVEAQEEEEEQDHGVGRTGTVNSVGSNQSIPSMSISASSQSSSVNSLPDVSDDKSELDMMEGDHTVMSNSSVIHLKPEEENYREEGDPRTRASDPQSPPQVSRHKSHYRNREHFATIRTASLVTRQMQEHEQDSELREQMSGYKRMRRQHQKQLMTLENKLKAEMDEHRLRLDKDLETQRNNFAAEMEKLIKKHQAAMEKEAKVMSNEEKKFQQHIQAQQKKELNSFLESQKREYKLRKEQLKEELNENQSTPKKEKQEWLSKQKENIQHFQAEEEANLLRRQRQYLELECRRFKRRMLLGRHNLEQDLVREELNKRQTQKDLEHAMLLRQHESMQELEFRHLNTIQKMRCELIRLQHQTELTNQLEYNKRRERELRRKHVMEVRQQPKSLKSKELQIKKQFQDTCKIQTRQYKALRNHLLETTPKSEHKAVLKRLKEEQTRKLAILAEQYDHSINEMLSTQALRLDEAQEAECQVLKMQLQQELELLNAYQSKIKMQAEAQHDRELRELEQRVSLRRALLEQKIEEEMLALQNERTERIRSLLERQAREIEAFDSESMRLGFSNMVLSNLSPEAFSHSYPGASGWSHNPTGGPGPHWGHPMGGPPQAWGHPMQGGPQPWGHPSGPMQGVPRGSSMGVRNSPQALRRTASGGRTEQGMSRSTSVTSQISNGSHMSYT
Dual specificity tyrosine-phosphorylation-regulated kinase 3 (Homo sapiens), sequence (O43781 whole entry): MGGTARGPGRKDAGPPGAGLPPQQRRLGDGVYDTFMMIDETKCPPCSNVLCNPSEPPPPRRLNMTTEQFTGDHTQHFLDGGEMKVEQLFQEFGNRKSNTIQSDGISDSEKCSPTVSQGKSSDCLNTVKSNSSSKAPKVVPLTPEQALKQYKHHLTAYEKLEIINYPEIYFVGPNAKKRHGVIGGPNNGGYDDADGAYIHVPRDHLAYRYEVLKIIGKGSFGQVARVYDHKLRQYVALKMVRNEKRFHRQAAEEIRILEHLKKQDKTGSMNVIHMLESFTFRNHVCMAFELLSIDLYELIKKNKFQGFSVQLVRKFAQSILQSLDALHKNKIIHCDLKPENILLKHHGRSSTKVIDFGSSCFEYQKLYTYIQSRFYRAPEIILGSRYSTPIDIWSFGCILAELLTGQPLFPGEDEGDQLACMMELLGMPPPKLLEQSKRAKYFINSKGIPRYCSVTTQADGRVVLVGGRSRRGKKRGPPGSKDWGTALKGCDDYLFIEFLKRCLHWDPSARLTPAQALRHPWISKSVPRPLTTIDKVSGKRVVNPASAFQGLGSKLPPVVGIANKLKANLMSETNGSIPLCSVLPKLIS
Casein kinase II, sequence (P67870 whole entry): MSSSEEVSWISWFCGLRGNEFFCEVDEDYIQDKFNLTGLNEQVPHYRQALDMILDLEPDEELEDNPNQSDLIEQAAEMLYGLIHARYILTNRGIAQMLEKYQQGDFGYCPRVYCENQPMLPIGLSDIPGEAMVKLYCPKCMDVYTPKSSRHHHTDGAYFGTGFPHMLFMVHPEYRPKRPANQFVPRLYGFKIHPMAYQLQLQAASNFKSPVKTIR
Casein kinase II, sequence (P68400 whole entry): as the sequence (Q60737 whole entry) above, with S335G, T337S, A340P, S378P, I381M counted along it
Casein kinase II, sequence (P19784 whole entry): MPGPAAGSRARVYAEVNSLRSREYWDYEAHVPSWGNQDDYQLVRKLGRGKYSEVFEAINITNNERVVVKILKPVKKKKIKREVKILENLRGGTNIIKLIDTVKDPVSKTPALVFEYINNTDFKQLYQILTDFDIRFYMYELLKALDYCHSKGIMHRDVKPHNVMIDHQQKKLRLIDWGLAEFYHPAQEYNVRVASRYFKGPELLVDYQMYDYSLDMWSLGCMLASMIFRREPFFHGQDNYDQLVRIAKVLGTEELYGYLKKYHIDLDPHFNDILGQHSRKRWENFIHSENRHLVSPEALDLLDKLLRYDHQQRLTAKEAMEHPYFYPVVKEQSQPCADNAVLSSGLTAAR

Which IC50 [1] does the source give for `O=C1NC(Nc2ccccc2)=N/C1=C\c1ccc2c(c1)OCO2` here?
The IC50 was 720 nM.

What about the IC50 [2] of the same molecule?
Its IC50 is 320 nM.

And the IC50 [3]?
Its IC50 is 18000 nM.

And the IC50 [4]?
Its IC50 is greater than 30000 nM.

And the Activity [5]?
Its Activity is “Active”.

What about the inhibition [6] of the same molecule?
The inhibition was “Active”.

And the Activity [7]?
The Activity was “inactive”.

And the Activity [8]?
The Activity was “Active”.

And the Activity [9]?
Its Activity is “Active”.

What about the Activity [10] of the same molecule?
The Activity was “Active”.

And the Activity [11]?
The Activity was “Active”.

What about the Activity [12] of the same molecule?
The Activity was “Active”.

And the Activity [13]?
Its Activity is “Active”.

What about the Kd [14] of the same molecule?
The Kd was 550 nM.

And the Kd [15]?
The Kd was 1700 nM.

What about the Kd [16] of the same molecule?
The Kd was 930 nM.

What about the Kd [17] of the same molecule?
Its Kd is 320 nM.

And the inhibition [18]?
The inhibition was “Active”.

And the inhibition [19]?
The inhibition was “Active”.

And the inhibition [20]?
Its inhibition is “Active”.

What about the inhibition [21] of the same molecule?
Its inhibition is “Active”.

And the inhibition [22]?
Its inhibition is “Active”.

What about the IC50 [23] of the same molecule?
The IC50 was no less than 10000 nM.

What about the IC50 [24] of the same molecule?
The IC50 was 410 nM.

What about the IC50 [25] of the same molecule?
Its IC50 is 210 nM.
